Columns and labels:
Format in all cases: functional, cell-based
HL-60 = test: Cytotoxicity against human HL-60 cells assessed as reduction in cell viability after 48 hrs by MTT assay; details: HL-60, 48 h
Outline: (§1)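 Cells exposed 48 h to compounds at 0.0625 to 40 μM, with cisplatin and paclitaxel as positive controls. Survival read by MTT, absorbance at 570 nm. Data are means of three replicates. IC50 derived from a standard dose–response curve fit.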

A549 = test: Cytotoxicity against human A549 cells assessed as reduction in cell viability after 48 hrs by MTT assay; details: A549, 48 h; outline: as §1
SMMC-7721 = test: Cytotoxicity against human SMMC-7721 cells assessed as reduction in cell viability after 48 hrs by MTT assay; details: SMMC-7721, 48 h; outline: as §1
NCM460 = test: Cytotoxicity against human NCM460 cells assessed as reduction in cell viability after 48 hrs by MTT assay; details: NCM460, 48 h; outline: as §1
MCF7 = test: Cytotoxicity against human MCF7 cells assessed as reduction in cell viability after 48 hrs by MTT assay; details: MCF7, 48 h; outline: as §1
SW480 = test: Cytotoxicity against human SW480 cells assessed as reduction in cell viability after 48 hrs by MTT assay; details: SW480, 48 h; outline: as §1

SMILES: CC(=O)N[C@H](CC(=O)OC[C@@]1(C)CCC[C@]2(C)C3=C(CC[C@@H]12)C(=O)OC3)c1ccccc1
- IC50 (HL-60): > 40 µM
- IC50 (A549): > 40 µM
- IC50 (SMMC-7721): > 40 µM
- IC50 (NCM460): > 40 µM
- IC50 (MCF7): > 40 µM
- IC50 (SW480): > 40 µM

SMILES: CC(=O)N[C@H](CC(=O)O[C@@H]1C[C@](C)(C=O)[C@@H]2CCC3=C(COC3=O)[C@@]2(C)C1)c1ccccc1
- IC50 (HL-60): 9.9 µM
- IC50 (A549): 28.4 µM
- IC50 (SMMC-7721): 19.4 µM
- IC50 (NCM460): > 40 µM
- IC50 (MCF7): 18.3 µM
- IC50 (SW480): 16.4 µM

SMILES: CC(=O)N[C@H](CC(=O)O[C@@H]1C[C@](C)(CO)[C@@H]2CCC3=C(COC3=O)[C@@]2(C)C1)c1ccccc1
- IC50 (HL-60): > 40 µM
- IC50 (A549): > 40 µM
- IC50 (SMMC-7721): > 40 µM
- IC50 (NCM460): > 40 µM
- IC50 (MCF7): > 40 µM
- IC50 (SW480): > 40 µM

SMILES: CC(=O)O[C@H]1C(=O)[C@@]2(C)[C@H]([C@H](OC(=O)c3ccccc3)[C@]3(O)C[C@H](OC(=O)[C@H](O)[C@@H](NC(=O)c4ccccc4)c4ccccc4)C(C)=C1C3(C)C)[C@]1(OC(C)=O)CO[C@@H]1C[C@@H]2O [PACLITAXEL]
- IC50 (HL-60): < 0.008 µM
- IC50 (A549): < 0.008 µM
- IC50 (SMMC-7721): < 0.008 µM
- IC50 (NCM460): < 0.008 µM
- IC50 (MCF7): < 0.008 µM
- IC50 (SW480): < 0.008 µM

SMILES: CC(=O)N[C@H](CC(=O)O[C@@H]1CC(C)(C)[C@@H]2CCC3=C(COC3=O)[C@@]2(C)C1)c1ccccc1
- IC50 (HL-60): 7.3 µM
- IC50 (A549): 15 µM
- IC50 (SMMC-7721): 12.6 µM
- IC50 (NCM460): > 40 µM
- IC50 (MCF7): 11.8 µM
- IC50 (SW480): 12.4 µM

SMILES: C[C@]1(CO)CCC[C@]2(C)C3=C(CC[C@@H]12)C(=O)OC3
- IC50 (HL-60): > 40 µM
- IC50 (A549): > 40 µM
- IC50 (SMMC-7721): > 40 µM
- IC50 (NCM460): > 40 µM
- IC50 (MCF7): > 40 µM
- IC50 (SW480): > 40 µM
